Experimental data as given in ChEMBL document CHEMBL1154490, “Novel linear triaryl guanidines, N-substituted guanidines and potential prodrugs as antiprotozoal agents” (Eur J Med Chem, 2008).
The source made the active and inactive calls. The calls are words filed in the database; no cut-off is given here.

Legend:
Plasmodium falciparum = assay: Antiprotozoal activity against chloroquine and pyrimethamine-resistant Plasmodium falciparum K1 after 72 hrs by [3H]hypoxanthine uptake; format: functional, organism-based
L6 = assay: Cytotoxicity against rat L6 cells after 72 hrs by alamar blue assay; format: cell-based; details: L6, 72 h
In short: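 Cultured L6 rat myoblasts exposed to compound; viability read by the same Alamar Blue procedure used for the STIB900 trypanosome assay; duplicate determinations.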

[1] = tested on: Trypanosoma brucei rhodesiense; assay: Antitrypanosomal activity against Trypanosoma brucei rhodesiense STIB900 infected in mouse assessed as average survival days at 25 mg/kg, po administered on day 3 to 6 after infection; format: functional
[2] = tested on: Trypanosoma brucei rhodesiense; assay: Antiprotozoal activity against Trypanosoma brucei rhodesiense STIB900 bloodstream form after 72 hrs by alamar blue assay; format: functional, organism-based
[3] = tested on: Trypanosoma brucei rhodesiense; assay: Antitrypanosomal activity against Trypanosoma brucei rhodesiense STIB900 infected in mouse assessed as parasite-free survival at 25 mg/kg, po administered on day 3 to 6 after infection measured on day 60; format: functional, organism-based; design: dose 25 mg/kg
In short: (§1)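 STIB900 acute mouse infection model with four infected mice per group. Parent compounds were given intraperitoneally and prodrugs orally, once daily for 4 days. Read-outs were the number of mice alive and parasite-free at day 60, and average days of survival.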

[4] = Binding affinity to poly(dA-dT)2 DNA assessed as change in thermal melting temperature administered at compound to DNA ratio of 0.3 by thermistor analysis
In short: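 Thermal melting of poly(dA-dT)2 in CAC 10 buffer (cacodylic acid 10 mM, EDTA 1 mM, NaCl 100 mM, pH 7.0), 1 cm quartz cuvettes, temperature raised 0.5 C/min. DNA quantified by A260. Compound:DNA 0.3 mol/mol, compound-free DNA as control. ΔTm reproducible within 0.5 C.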

[5] = tested on: Trypanosoma brucei rhodesiense; assay: Antitrypanosomal activity against Trypanosoma brucei rhodesiense STIB900 infected in mouse assessed as average survival days at 20 mg/kg, ip administered on day 3 to 6 after infection; format: functional; details: route intraperitoneal
[6] = tested on: Trypanosoma brucei rhodesiense; assay: Antitrypanosomal activity against Trypanosoma brucei rhodesiense STIB900 infected in mouse assessed as parasite-free survival at 20 mg/kg, ip administered on day 3 to 6 after infection measured on day 60; format: functional, organism-based; design: dose 20 mg/kg; in short: as §1
[7] = tested on: Trypanosoma brucei rhodesiense; assay: Antitrypanosomal activity against Trypanosoma brucei rhodesiense STIB900 infected in mouse assessed as parasite-free survival at 25 mg/kg, ip administered on day 3 to 6 after infection measured on day 60; format: functional, organism-based; design: dose 25 mg/kg
[8] = tested on: Trypanosoma brucei rhodesiense; assay: Antitrypanosomal activity against Trypanosoma brucei rhodesiense STIB900 infected in mouse assessed as average survival days at 25 mg/kg, ip administered on day 3 to 6 after infection; format: functional; details: route intraperitoneal

For `CCOC(=O)/N=C(\NC)Nc1ccc(-c2ccc(-c3ccc(N/C(=N/C(=O)OCC)NC)cc3)cc2)cc1`, the IC50 (Plasmodium falciparum) was 8.9 nM, the IC50 (L6) was 5700 nM and the Activity [1] was 20.25 days. For the same compound, the IC50 [2] was 7500 nM and the Activity [3] was “inactive”.

Compound `CC(C)NC(=N)Nc1ccc(-c2ccc(-c3ccc(NC(=N)NC(C)C)cn3)cc2)nc1` has an IC50 (Plasmodium falciparum) of 393 nM, an IC50 (L6) of 89700 nM and an IC50 [2] of 11900 nM. The ΔTm [4] was 8.1 °C.

`N=C(N)c1ccc(-c2ccc(-c3ccc(C(=N)N)cc3)cc2)cc1` gave an IC50 (Plasmodium falciparum) of 1 nM, an Activity [5] of 29 days and a ΔTm [4] of 18.2 °C. For the same compound, the Activity [6] was “inactive”.

For `CCOC(=O)/N=C(\N)Nc1ccc(-c2ccc(-c3ccc(N/C(N)=N/C(=O)OCC)cn3)cc2)nc1`, the IC50 (Plasmodium falciparum) was 1.9 nM, the IC50 (L6) was > 181000 nM and the IC50 [2] was 61000 nM. For the same compound, the Activity [3] was “inactive”.

Compound `N=C(N)Nc1ccc(-c2ccc(-c3ccc(NC(=N)N)cc3)cc2)cc1` has an IC50 (Plasmodium falciparum) of 27 nM, an IC50 (L6) of 25400 nM and an IC50 [2] of 18 nM. For the same compound, the Activity [5] was >54.5 days, the ΔTm [4] was 14.2 °C and the Activity [6] was “inactive”.

With `CCOC(=O)/N=C(\N)Nc1ccc(-c2ccc(-c3ccc(N/C(N)=N/C(=O)OCC)cc3)cc2)cc1` the IC50 (Plasmodium falciparum) was 1.7 nM, the IC50 (L6) was > 181000 nM and the Activity [1] was 20.25 days. For the same compound, the IC50 [2] was 142000 nM and the Activity [3] was “inactive”.

In the case of `CNC(=N)Nc1ccc(-c2ccc(-c3ccc(NC(=N)NC)cn3)cc2)nc1`, the IC50 (Plasmodium falciparum) is reported as 54 nM, the IC50 (L6) is reported as > 161000 nM and the IC50 [2] is reported as 134 nM. For the same compound, the Activity [5] was >47 days, the ΔTm [4] was 10.2 °C and the Activity [6] was “inactive”.

`CCOC(=O)/N=C(/Nc1ccc(-c2ccc(-c3ccc(N/C(=N/C(=O)OCC)NC(C)C)cc3)cc2)cc1)NC(C)C` showed an IC50 (Plasmodium falciparum) of 4.5 nM, an IC50 (L6) of 5300 nM and an IC50 [2] of 14200 nM.

`N=C(N)Nc1ccc(-c2ccc(-c3ccc(NC(=N)N)cn3)cc2)nc1` gave an IC50 (Plasmodium falciparum) of 151 nM, an IC50 (L6) of 152000 nM and an IC50 [2] of 169 nM. The Activity [5] was 8.5 days, the ΔTm [4] was 9.2 °C and the Activity [6] was “inactive”.

Work on `CC(C)NC(=N)Nc1ccc(-c2ccc(-c3ccc(NC(=N)NC(C)C)cc3)cc2)cc1` yielded an IC50 (Plasmodium falciparum) of 14 nM, an IC50 (L6) of 21900 nM and an IC50 [2] of 530 nM. The ΔTm [4] was 9.3 °C.

In the case of `CNC(=N)Nc1ccc(-c2ccc(-c3ccc(NC(=N)NC)cc3)cc2)cc1`, the IC50 (Plasmodium falciparum) is reported as 7 nM, the IC50 (L6) is reported as 65100 nM and the IC50 [2] is reported as 18 nM. For the same compound, the Activity [5] was >56 days, the ΔTm [4] was 13 °C and the Activity [6] was “inactive”.

In the case of `CCOC(=O)/N=C(/Nc1ccc(-c2ccc(-c3ccc(N/C(=N/C(=O)OCC)NC(C)C)cn3)cc2)nc1)NC(C)C`, the IC50 (Plasmodium falciparum) is reported as 2.9 nM, the IC50 (L6) is reported as > 135000 nM and the IC50 [2] is reported as 8200 nM.

With `CCOC(=O)/N=C(\NC)Nc1ccc(-c2ccc(-c3ccc(N/C(=N/C(=O)OCC)NC)cn3)cc2)nc1` the Activity [7] was “inactive”, the IC50 (Plasmodium falciparum) was 2.6 nM and the IC50 (L6) was > 169000 nM. It also gave an IC50 [2] of 17800 nM and an Activity [8] of 7.75 days.
